In assay [1] the target is T1, Glutathione S-transferase Mu 1 (Mus musculus) (UniProt P10649).
T1 sequence (whole entry): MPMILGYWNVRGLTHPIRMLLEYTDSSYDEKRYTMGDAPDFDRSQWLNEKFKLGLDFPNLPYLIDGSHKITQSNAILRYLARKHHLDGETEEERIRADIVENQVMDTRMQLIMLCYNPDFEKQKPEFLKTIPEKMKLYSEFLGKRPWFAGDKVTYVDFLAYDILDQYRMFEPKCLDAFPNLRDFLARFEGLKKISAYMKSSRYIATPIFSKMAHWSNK
Nature of the assay: Ratio of glutathione S-transferase activity in tested (cottonseed oil alone + compound) to that of control (cottonseed oil alone). Format: functional. Summed up: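 Ratio of cytosolic GST specific activity (CDNB substrate, 340 nm, 30 °C) in each tissue of gavaged female A/J mice to that of cottonseed oil-only controls (test/control).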

Assay [2] relates to glutathione S-transferase (Mus musculus). Description: Induction of increased cytosolic glutathione S-transferase activity in lung of A/J mice treated with 3 doses of 0.04 mM compound (dissolved in 0.3 mL of cottonseed oil) for 2 days.
For assay [3] the test system is unchanged. Nature of the assay: Induction of increased cytosolic glutathione S-transferase activity in lung of A/J mice treated with 3 doses of 0.10 mM compound (dissolved in 0.3 mL of cottonseed oil) for 2 days.
Assay [4] has the same test system. Description: Induction of increased cytosolic glutathione S-transferase activity in liver of A/J mice treated with 3 doses of 0.10 mM compound (dissolved in 0.3 mL of cottonseed oil) for 2 days.
The test system is the same in assay [5]. Nature of the assay: Induction of increased cytosolic glutathione S-transferase activity in liver of A/J mice treated with 3 doses of 0.04 mM compound (dissolved in 0.3 mL of cottonseed oil) for 2 days.
Assay [6] shares this test system. Description: Induction of increased cytosolic glutathione S-transferase activity in bladder of A/J mice treated with 3 doses of 0.04 mM compound (dissolved in 0.3 mL of cottonseed oil) for 2 days. Conditions: Urinary bladder.
Assay [7] shares this test system. Description: Induction of increased cytosolic glutathione S-transferase activity in forestomach of A/J mice treated with 3 doses of 0.04 mM compound (dissolved in 0.3 mL of cottonseed oil) for 2 days. To be noted: Stomach.
Assay [8] shares this test system. Nature of the assay: Induction of increased cytosolic glutathione S-transferase activity in forestomach of A/J mice treated with 3 doses of 0.10 mM compound (dissolved in 0.3 mL of cottonseed oil) for 2 days. Conditions: Stomach.
Assay [9] has the same test system. Description: Induction of increased cytosolic glutathione S-transferase activity in large bowel mucosa of A/J mice treated with 3 doses of 0.04 mM compound (dissolved in 0.3 mL of cottonseed oil) for 2 days.
Assay [10] shares this test system. Nature of the assay: Induction of increased cytosolic glutathione S-transferase activity in large bowel mucosa of A/J mice treated with 3 doses of 0.10 mM compound (dissolved in 0.3 mL of cottonseed oil) for 2 days.
For assay [11] the test system is unchanged. Nature of the assay: Induction of increased cytosolic glutathione S-transferase activity in small bowel mucosa of A/J mice treated with 3 doses of 0.04 mM compound (dissolved in 0.3 mL of cottonseed oil) for 2 days.
The test system is the same in assay [12]. Description: Induction of increased cytosolic glutathione S-transferase activity in small bowel mucosa of A/J mice treated with 3 doses of 0.10 mM compound (dissolved in 0.3 mL of cottonseed oil) for 2 days.

SMILES strings stand for the structures.

Regarding `NC(CS/C(S)=N/CCCc1ccccc1)C(=O)O` (configuration not stated), the Ratio in assay [1] was 1.11 [middle of 11 runs]. For the same molecule, the Activity (uM min-1 (mg of protein)-1) is 0.31 in assay [2]; 0.29 in [3]; 1.35 in assay [4]; 1.2 in assay [5]; 6.16 in assay [6]; 0.86 in assay [7]. For the same molecule, the Activity (uM min-1 (mg of protein)-1) in assay [8] stood at 0.92; in assay [9] it was 0.26; in assay [10] it was 0.38; in assay [11], 0.49; in assay [12] it was 0.69.

For the origin of these results see ChEMBL document CHEMBL1126017, “Phenylalkyl isothiocyanate-cysteine conjugates as glutathione S-transferase stimulating agents” (J Med Chem, 1992).
